Laboratory results: ChEMBL document CHEMBL1671686, “Carbapenem-resistant KPC-2-producing Escherichia coli in a Tel Aviv Medical Center, 2005 to 2008” (2010)

Key:
Assay type in all cases: functional
Escherichia coli [1] = assay: Antimicrobial activity against Escherichia coli DH10B by vitek-2 method; settings: K-12 DH10B
Summary of the method: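 Plasmid-free recipient E. coli DH10B, used as the host for electroporation transformants, was tested for susceptibility on the automated Vitek-2 system.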

Escherichia coli [2] = assay: Antimicrobial activity against Escherichia coli isolate 540 expressing beta-lactamase KPC2, TEM and PFGE cluster 4 isolated from synovial fluid of patient by vitek-2 method
Escherichia coli [3] = assay: Antimicrobial activity against Escherichia coli isolate 329 expressing beta-lactamase KPC2, CTX-M-2, TEM and PFGE cluster 2 isolated from blood of patient by vitek-2 method
Escherichia coli [4] = assay: Antimicrobial activity against Escherichia coli isolate 339 expressing beta-lactamase KPC2, TEM and PFGE cluster 5 isolated from peritoneal fluid of patient by vitek-2 method
Escherichia coli [5] = assay: Antimicrobial activity against Escherichia coli isolate 339T expressing beta-lactamase KPC2 and PFGE cluster 5 isolated from peritoneal fluid of patient by vitek-2 method
Escherichia coli [6] = assay: Antimicrobial activity against Escherichia coli isolate 360 expressing beta-lactamase KPC2, CTX-M-15, OXA-9, TEM and PFGE cluster 1 isolated from urine of patient by vitek-2 method; settings: isolate 360, Urine
Escherichia coli [7] = assay: Antimicrobial activity against Escherichia coli isolate 386T expressing beta-lactamase KPC2, OXA-9 and PFGE cluster 1 isolated from wound of patient by vitek-2 method
Escherichia coli [8] = assay: Antimicrobial activity against Escherichia coli isolate 157 expressing beta-lactamase KPC2, CTX-M-15, TEM and PFGE cluster 3 isolated from urine of patient by vitek-2 method; settings: isolate 157, Urine
Escherichia coli [9] = assay: Antimicrobial activity against Escherichia coli isolate 386 expressing beta-lactamase KPC2, CTX-M-15, OXA-9, TEM and PFGE cluster 1 isolated from wound of patient by vitek-2 method
Escherichia coli [10] = assay: Antimicrobial activity against Escherichia coli isolate 1679 expressing beta-lactamase KPC2, SHV-12, TEM and PFGE cluster 6 isolated from peritoneal fluid of patient by vitek-2 method
Escherichia coli [11] = assay: Antimicrobial activity against Escherichia coli isolate 543 expressing beta-lactamase KPC2, CTX-M-15, TEM and PFGE cluster 4 isolated from synovial fluid of patient by vitek-2 method
Escherichia coli [12] = assay: Antimicrobial activity against Escherichia coli isolate 547T expressing beta-lactamase KPC2 and PFGE cluster 4 isolated from blood of patient by vitek-2 method
Escherichia coli [13] = assay: Antimicrobial activity against Escherichia coli isolate 157T expressing beta-lactamase KPC2 and PFGE cluster 3 isolated from urine of patient by vitek-2 method
Escherichia coli [14] = assay: Antimicrobial activity against Escherichia coli isolate 360T expressing beta-lactamase KPC2, OXA-9 and PFGE cluster 1 isolated from urine of patient by vitek-2 method
Escherichia coli [15] = assay: Antimicrobial activity against Escherichia coli isolate 329T expressing beta-lactamase KPC2 and PFGE cluster 2 isolated from blood of patient by vitek-2 method
Escherichia coli [16] = assay: Antimicrobial activity against Escherichia coli isolate 543T expressing beta-lactamase KPC2 and PFGE cluster 4 isolated from synovial fluid of patient by vitek-2 method
Escherichia coli [17] = assay: Antimicrobial activity against Escherichia coli isolate 544 expressing beta-lactamase KPC2, TEM and PFGE cluster 4 isolated from abscess of patient by vitek-2 method
Escherichia coli [18] = assay: Antimicrobial activity against Escherichia coli isolate 547 expressing beta-lactamase KPC2, TEM and PFGE cluster 4 isolated from blood of patient by vitek-2 method
Escherichia coli [19] = assay: Antimicrobial activity against Escherichia coli isolate 1679T expressing beta-lactamase KPC2, TEM and PFGE cluster 6 isolated from peritoneal fluid of patient by vitek-2 method

Measured: MIC

CO/N=C(\C(=O)N[C@@H]1C(=O)N2C(C(=O)[O-])=C(C[N+]3(C)CCCC3)CS[C@H]12)c1csc(N)n1
0.125 µg/mL: Escherichia coli [1]

NCC[C@H](O)C(=O)N[C@@H]1C[C@H](N)[C@@H](O[C@H]2O[C@H](CN)[C@@H](O)[C@H](O)[C@H]2O)[C@H](O)[C@H]1O[C@H]1O[C@H](CO)[C@@H](O)[C@H](N)[C@H]1O [AMIKACIN]
32 µg/mL: Escherichia coli [3] | Escherichia coli [6]
< 2 µg/mL: Escherichia coli [5] | Escherichia coli [10] | Escherichia coli [13] | Escherichia coli [15]
8 µg/mL: Escherichia coli [8] | Escherichia coli [17]
4 µg/mL: Escherichia coli [4]
< 1 µg/mL: Escherichia coli [1]
> 64 µg/mL: Escherichia coli [7] | Escherichia coli [9] | Escherichia coli [11] | Escherichia coli [14]
16 µg/mL: all other assays above

C[C@H]1[C@H](NC(=O)/C(=N\OC(C)(C)C(=O)O)c2csc(N)n2)C(=O)N1S(=O)(=O)O [AZTREONAM]
< 1 µg/mL: Escherichia coli [1]

CC(C)(O/N=C(\C(=O)N[C@@H]1C(=O)N2C(C(=O)[O-])=C(C[n+]3ccccc3)CS[C@H]12)c1csc(N)n1)C(=O)O [CEFTAZIDIME]
< 0.25 µg/mL: Escherichia coli [1]
> 64 µg/mL: Escherichia coli [3] | Escherichia coli [6] | Escherichia coli [8] | Escherichia coli [9] | Escherichia coli [10] | Escherichia coli [19]
4 µg/mL: Escherichia coli [2] | Escherichia coli [4] | Escherichia coli [18]
16 µg/mL: all other assays above

CO/N=C(\C(=O)N[C@@H]1C(=O)N2C(C(=O)O)=C(CSc3nc(=O)c(O)nn3C)CS[C@H]12)c1csc(N)n1 [CEFTRIAXONE]
32 µg/mL: Escherichia coli [10] | Escherichia coli [17]
8 µg/mL: Escherichia coli [5] | Escherichia coli [7] | Escherichia coli [12] | Escherichia coli [14] | Escherichia coli [19]
< 0.25 µg/mL: Escherichia coli [1]
16 µg/mL: Escherichia coli [15] | Escherichia coli [16]
> 64 µg/mL: all other assays above
